Measured values: paper PMC5677568 (Structure (London, England : 1993), 2017)

Legend:
Assay in all cases: Isothermal titration calorimetry
Format in all cases: binding
Conditions in all cases: read-out: Values shown are Kd
UEA-1 = target: UEA-1
How it was run: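 Commercial UEA-1 lectin was dialysed overnight into the ITC buffer, and lyophilised glycans were dissolved in the dialysate. Cell concentration was set by A280 with a calculated extinction coefficient. Titration used 16 injections of 2.45 μL (1 s duration, 180 s spacing) at 5 μCal reference power. Integrated peaks were fitted to a single-site model to give Kd and ΔH.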

RBC36 = target: RBC36
How it was run: (§1)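 N-terminally His6-tagged VLR ectodomains were expressed in Hi5 insect cells or by transient transfection of 293S cells, then purified by Ni-NTA and Superdex75 size exclusion. Protein was dialysed overnight into the ITC buffer, and lyophilised glycans were dissolved in the dialysate. Cell concentration was set by A280 with calculated extinction coefficients. Titration used 16 injections of 2.45 μL (1 s each, 180 s apart) at 5 μCal reference power. The single-site fit gave Kd and ΔH.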

O13 = target: O13
How it was run: as §1

Tn4-22 = target: Tn4-22
How it was run: as §1

Structure (SMILES)	Kd (UEA-1) [µM]	Kd (RBC36) [µM]	Kd (O13) [µM]	Kd (Tn4-22) [µM]
CC(=O)N[C@H]1C(O)O[C@H](CO)[C@@H](O[C@@H]2O[C@H](CO)[C@H](O)[C@H](O)[C@H]2O[C@@H]2O[C@@H](C)[C@@H](O)[C@@H](O)[C@@H]2O)[C@@H]1O[C@@H]1O[C@@H](C)[C@@H](O)[C@@H](O)[C@@H]1O (stereo partly drawn) [Lewis-Y, Lewis-Y antigen tetrasaccharide, Fucα1-2Galβ1-4(Fucα1-3)GlcNAc]	19.8			
C[C@@H]1O[C@@H](O[C@H]2[C@H](O[C@H]3[C@H](O)[C@@H](O)C(O)O[C@@H]3CO)O[C@H](CO)[C@H](O)[C@@H]2O)[C@@H](O)[C@H](O)[C@@H]1O (stereo partly drawn) [2′-fucosyllactose, 2′-fucosyllactose, Fucα1-2Galβ1-4Glc]	12.5	57.1		
CC(=O)N[C@H]1C(O)O[C@H](CO)[C@@H](O[C@@H]2O[C@H](CO)[C@H](O)[C@H](O)[C@H]2O[C@@H]2O[C@@H](C)[C@@H](O)[C@@H](O)[C@@H]2O)[C@@H]1O (stereo partly drawn) [H-trisaccharide, blood group H-trisaccharide type II, Fucα1-2Galβ1-4GlcNAc]	8.1	8.3	2.6	6.9
CC(=O)N[C@H]1[C@H](O[C@H]2[C@@H](O)[C@@H](CO)O[C@@H](O[C@H]3[C@H](O)[C@@H](O)C(O)O[C@@H]3CO)[C@@H]2O)O[C@H](CO)[C@@H](O[C@@H]2O[C@H](CO)[C@H](O)[C@H](O)[C@H]2O)[C@@H]1O (stereo partly drawn) [LNnT, lacto-N-neotetraose, Galβ1-4GlcNAcβ1-3Galβ1-4Glc]			160	16.2
